The values that follow come from ChEMBL document CHEMBL1122496, “A new class of nonhormonal pregnancy-terminating agents. Synthesis and contragestational activity of 3,5-diaryl-s-triazoles” (J Med Chem, 1983).

Data set [1] has as its system Cricetinae gen. sp. Description: (§1) Pregnancy-terminating activity in hamster when administered sc. It is filed as functional.
Data set [2] concerns Cricetinae gen. sp. Description: Pregnancy-terminating activity in hamster when administered perorally. As to conditions: po. The class given is functional, Cricetulus griseus.
Data set [3] deals with Rattus norvegicus. The data set is described as follows: Pregnancy-terminating activity in rat when administered po. It is filed as functional.
Data set [4] relates to Rattus norvegicus. The data set is described as follows: Pregnancy-terminating activity in rat when administered sc. It is filed as functional. Summed up: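 Pregnant rats were dosed once daily for 5 consecutive days, from day 6 to day 10. Compound was given in sesame oil containing 20% benzyl benzoate to groups of 5–30 animals at three to six dose levels.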
A short description of data set [5]: Solubility in sesame oil containing 20% of benzyl benzoate. The class given is physicochemical.
Data set [6] concerns Cricetinae gen. sp. The data set is described as §1. The class given is functional, Cricetulus griseus. In short, it runs like this: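 Pregnant hamsters were dosed daily for 5 consecutive days, from day 4 to day 8. Compound was given in sesame oil with 20% benzyl benzoate to groups of 5–30 animals at three to six dose levels. ED50 is the dose that ended pregnancy in half of the animals.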

Data set [7] has as its system Rattus norvegicus. The data set is described as follows: Pregnancy-terminating activity in Rat when administered sc. The class given is functional. Summed up: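 Pregnant rats were dosed once daily for 5 consecutive days, from day 6 to day 10. Compound was given in sesame oil containing 20% benzyl benzoate to groups of 5–30 animals at three to six dose levels. ED50 is the dose that terminated pregnancy in 50% of the animals.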

Setting [8] is: Cricetinae gen. sp., sc, read-out: ED50.

In the case of `Cc1ccccc1-c1nc(-c2ccc(N(C)C)cc2)n[nH]1`, the ED50 with Cricetinae gen. sp. [1] (setting [8]) stood at 10 mg/kg.
Still for that read-out and setting: to `Cc1cccc(-c2n[nH]c(-c3ccccc3)n2)c1` belongs over 20 mg/kg.
In the case of `CCc1ccccc1-c1n[nH]c(-c2ccc(OC)cc2)n1`, the ED50 with Cricetinae gen. sp. [2] came to 5 mg/kg; in the data set on Cricetinae gen. sp. [1] (setting [8]), 0.15 mg/kg.
On the same counts, the results for `Cc1cc(Cl)ccc1-c1n[nH]c(-c2ccccc2)n1` are 4 mg/kg and 0.14 mg/kg.
Turning to `CCOc1cccc(-c2n[nH]c(-c3ccccc3CC)n2)c1`, the ED50 in the data set with Cricetinae gen. sp. [2] is 4 mg/kg; with Cricetinae gen. sp. [1] (setting [8]), 0.04 mg/kg; with Rattus norvegicus [3] it was over 10 mg/kg; with Rattus norvegicus [4], 0.3 mg/kg.
In the case of `c1ccc(-c2nc3n(n2)Cc2ccccc2-3)cc1`, in data set [5], the Solubility is given as ~ 30 mg ml-1. Further, the values for the ED50 in the data set on Cricetinae gen. sp. [6] and in the data set with Rattus norvegicus [7] were 3.5 mg/kg and 1.8 mg/kg, respectively.
On the same counts, the results for `c1ccc(-c2nc3n(n2)CCc2ccccc2-3)cc1` are ~ 100 mg ml-1, 1 mg/kg and 16 mg/kg.
Regarding `Cc1ccc(C)c(-c2n[nH]c(-c3ccccc3)n2)c1`, in the data set with Cricetinae gen. sp. [1] (setting [8]), the ED50 was over 10 mg/kg.
Same read-out and setting: under `Cc1ccccc1-c1n[nH]c(-c2ccc(-c3ccccc3)cc2)n1` stands 10 mg/kg; under `CCc1ccccc1-c1n[nH]c(-c2cc(OC)cc(OC)c2)n1`, 10 mg/kg.
`CCc1ccccc1-c1n[nH]c(-c2cccc(F)c2)n1`: the ED50 with Cricetinae gen. sp. [2] was over 5 mg/kg; in the data set with Cricetinae gen. sp. [1] (setting [8]), 0.4 mg/kg.
On the same counts, the results for `COc1cccc(-c2n[nH]c(-c3ccccc3CO)n2)c1` are 15 mg/kg and 0.08 mg/kg.
For `C=CCOc1cccc(-c2nc(-c3ccccc3C)n[nH]2)c1`, in that order: 5 mg/kg and 0.15 mg/kg.
`Cc1ccccc1-c1n[nH]c(-c2ccc(F)cc2)n1`: the ED50 with Cricetinae gen. sp. [1] (setting [8]) amounted to 3.5 mg/kg.
Turning to `COc1cccc(-c2n[nH]c(-c3ccc(C)cc3C)n2)c1`, the ED50 with Cricetinae gen. sp. [2] is 10 mg/kg; in the data set on Cricetinae gen. sp. [1] (setting [8]), 0.04 mg/kg; in the data set with Rattus norvegicus [3] it was over 10 mg/kg; in the data set with Rattus norvegicus [4], 0.6 mg/kg.
Turning to `Cc1ccc(Cl)cc1-c1n[nH]c(-c2ccccc2)n1`, the ED50 with Cricetinae gen. sp. [1] (setting [8]) came to 1.2 mg/kg.
As to `COc1cccc(-c2n[nH]c(-c3cccc(C)c3)n2)c1`, the ED50 in the data set with Cricetinae gen. sp. [1] (setting [8]) came to 15 mg/kg.
As to `c1ccc(-c2nc3c4ccccc4ccn3n2)cc1`, the Solubility in data set [5] was ~ 10 mg ml-1. In addition, the figures for the ED50 in the data set with Cricetinae gen. sp. [1] (setting [8]) and in the data set on Rattus norvegicus [7] were 0.25 mg/kg and 2.5 mg/kg, respectively.
As to `CCCCc1ccccc1-c1n[nH]c(-c2cccc(OC)c2)n1`, the ED50 is 10 mg/kg in the data set on Cricetinae gen. sp. [2] and 12 mg/kg with Cricetinae gen. sp. [1] (setting [8]).
As to `CCc1ccccc1-c1n[nH]c(-c2cccc(C)c2C)n1`, the ED50 in the data set with Cricetinae gen. sp. [1] (setting [8]) was found to be 2 mg/kg.
For the molecule `COc1cccc(-c2n[nH]c(-c3ccccc3C=O)n2)c1`, the figures for the ED50 in the data set on Cricetinae gen. sp. [2] and in the data set with Cricetinae gen. sp. [1] (setting [8]) were 10 mg/kg and 0.1 mg/kg, respectively.
In the case of `Cc1ccccc1-c1n[nH]c(-c2ccc(Cl)cc2)n1`, the ED50 in the data set on Cricetinae gen. sp. [1] (setting [8]) was 4 mg/kg.
On to `CCc1ccccc1-c1n[nH]c(-c2ccc(OC)c(OC)c2)n1`, for which the median effective dose (ED50) was over 5 mg/kg in the data set on Cricetinae gen. sp. [2] and 0.05 mg/kg in the data set with Cricetinae gen. sp. [1] (setting [8]).
On to `CCc1ccccc1-c1n[nH]c(-c2cccc(OC)c2OC)n1`, for which the ED50 in the data set with Cricetinae gen. sp. [1] (setting [8]) turned out to be 10 mg/kg.
On to `CCc1ccccc1-c1n[nH]c(-c2cccc(-c3ccccc3)c2)n1`, for which the ED50 in the data set with Cricetinae gen. sp. [2] and in the data set with Cricetinae gen. sp. [1] (setting [8]) was 10 mg/kg each time.
As for `COc1ccc(C)c(-c2n[nH]c(-c3ccccc3)n2)c1`, the ED50 with Cricetinae gen. sp. [1] (setting [8]) is over 10 mg/kg.
On to `COc1cccc(-c2n[nH]c(-c3cc(OC)ccc3C)n2)c1`, for which, in the data set on Cricetinae gen. sp. [1] (setting [8]), the ED50 came out at 1 mg/kg.
The same measure, in the same setting: to `Cc1ccccc1-c1n[nH]c(-c2ccccc2Cl)n1` belongs 15 mg/kg; to `COc1ccc(-c2n[nH]c(-c3ccccc3)n2)c(C)c1`, over 10 mg/kg.
On the same count and under the same terms, to `Cc1cccc(-c2n[nH]c(-c3ccccc3C)n2)c1` belongs 4 mg/kg.
`COc1cccc(-c2n[nH]c(-c3ccc(Cl)cc3C)n2)c1`: the ED50 in the data set on Cricetinae gen. sp. [2] is 5 mg/kg; with Cricetinae gen. sp. [1] (setting [8]), 0.04 mg/kg; in the data set on Rattus norvegicus [3] it was over 10 mg/kg; in the data set with Rattus norvegicus [4], 0.5 mg/kg.
On to `CCc1ccccc1-c1n[nH]c(-c2ccc3c(c2)OCO3)n1`, for which the ED50 in the data set with Cricetinae gen. sp. [2] was 3 mg/kg; with Cricetinae gen. sp. [1] (setting [8]) it was 0.03 mg/kg; in the data set on Rattus norvegicus [3], about 20 mg/kg; with Rattus norvegicus [4], 0.6 mg/kg.
Turning to `C=CCOc1cccc(-c2nc(-c3ccccc3CC)n[nH]2)c1`, the median effective dose (ED50) turned out to be 5 mg/kg in the data set with Cricetinae gen. sp. [2] and 0.12 mg/kg in the data set with Cricetinae gen. sp. [1] (setting [8]).
Regarding `Cc1ccc(-c2n[nH]c(-c3ccccc3)n2)cc1`, the ED50 in the data set on Cricetinae gen. sp. [1] (setting [8]) was over 20 mg/kg.
`Cc1ccccc1-c1n[nH]c(-c2cccc(C(F)(F)F)c2)n1`: the figures for the ED50 in the data set on Cricetinae gen. sp. [2] and with Cricetinae gen. sp. [1] (setting [8]) were over 20 mg/kg and 0.6 mg/kg, respectively.
For `CCOc1cccc(-c2n[nH]c(-c3ccccc3C)n2)c1`, in that order: 5 mg/kg and 0.06 mg/kg.
With `Cc1ccc(-c2n[nH]c(-c3ccccc3C)n2)cc1`, the ED50 in the data set with Cricetinae gen. sp. [1] (setting [8]) was determined as 20 mg/kg.
For `COc1cccc(-c2n[nH]c(-c3ccccc3C(C)C)n2)c1`, the ED50 was 10 mg/kg in the data set on Cricetinae gen. sp. [2] and 4 mg/kg in the data set on Cricetinae gen. sp. [1] (setting [8]).
On the same counts, the results for `Cc1ccc(-c2n[nH]c(-c3ccccc3)n2)c(C)c1` are over 5 mg/kg and 0.2 mg/kg.
Regarding `COc1cccc(-c2n[nH]c(-c3ccc(C)cc3)n2)c1`, in the data set on Cricetinae gen. sp. [1] (setting [8]), the ED50 came out at 7 mg/kg.
In the case of `Cc1ccccc1-c1n[nH]c(-c2ccccc2C)n1`, the ED50 with Cricetinae gen. sp. [2] is over 10 mg/kg; in the data set with Cricetinae gen. sp. [1] (setting [8]) it was 0.7 mg/kg.
For the molecule `COc1cccc(-c2n[nH]c(-c3cc(Cl)ccc3C)n2)c1`, the ED50 in the data set with Cricetinae gen. sp. [1] (setting [8]) came to 0.35 mg/kg.
On the same count and under the same terms, under `COc1cccc(-c2n[nH]c(-c3cc(C)ccc3C)n2)c1` stands 2.5 mg/kg.
On to `c1ccc(-c2n[nH]c(-c3ccccc3)n2)cc1`, for which the ED50 came out at 10 mg/kg in the data set with Cricetinae gen. sp. [2] and 6 mg/kg with Cricetinae gen. sp. [1] (setting [8]).
As to `Cc1ccccc1-c1n[nH]c(-c2cccc(Cl)c2)n1`, the ED50 in the data set on Cricetinae gen. sp. [2] is over 20 mg/kg; in the data set on Cricetinae gen. sp. [1] (setting [8]) it was 0.6 mg/kg.
In the case of `CC(C)c1ccccc1-c1n[nH]c(-c2ccccc2)n1`, in the data set with Cricetinae gen. sp. [1] (setting [8]), the ED50 was 10 mg/kg.
Turning to `COc1ccccc1-c1n[nH]c(-c2ccccc2C)n1`, the ED50 in the data set with Cricetinae gen. sp. [2] was over 5 mg/kg; in the data set on Cricetinae gen. sp. [1] (setting [8]), 0.5 mg/kg.
As for `CCCCc1ccccc1-c1n[nH]c(-c2ccccc2)n1`, in the data set on Cricetinae gen. sp. [1] (setting [8]), the ED50 stood at 17 mg/kg.
`COc1cccc(-c2n[nH]c(-c3ccccc3C)n2)c1`: the results for the ED50 with Cricetinae gen. sp. [2] and in the data set with Cricetinae gen. sp. [1] (setting [8]) were 5 mg/kg and 0.08 mg/kg, respectively.
For `CCc1ccccc1-c1n[nH]c(-c2ccccc2)n1`, in that order: 5 mg/kg and 0.15 mg/kg.
As to `Cc1ccccc1-c1n[nH]c(-c2ccccc2)n1`, the Solubility in data set [5] was over 100 mg/mL. Further, the ED50 with Cricetinae gen. sp. [2] was 10 mg/kg; in the data set with Cricetinae gen. sp. [1], 0.3 mg/kg; in the data set with Cricetinae gen. sp. [1] (setting [8]), 0.3 mg/kg; in the data set with Rattus norvegicus [7], 2 mg/kg; in the data set on Rattus norvegicus [3], 50 mg/kg; in the data set with Rattus norvegicus [4] it was 2 mg/kg.
`COc1cccc(-c2nc(-c3ccc(OC)cc3C)n[nH]2)c1`: the ED50 is over 5 mg/kg in the data set with Cricetinae gen. sp. [2] and 0.2 mg/kg in the data set on Cricetinae gen. sp. [1] (setting [8]).

As usually defined, the ED50 is the dose at which the effect has come halfway, by size or by number of responders. The term Solubility denotes the dissolved amount per volume that the medium holds. A lower Solubility goes with little dissolved substance.
